Screening data: PubChem, Johns Hopkins Ion Channel Center
RGS4 act = RGS4 potentiators or activators, primary screen, cell-based, HEK293 M3R inducible RGS4, calcium flux; carbachol calcium flux Fluo4; stronger effect = lower value; B-score at 10 µM; 0.92% of 310,000 active;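 active = B-score of the integrated calcium signal more than 4 SD below the library mean, with starting fluorescence not abnormally high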;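 also: negative B-score means reduced calcium response which marks RGS4 activation or potentiation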
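System – HEK293 FlpIn-TREx cells, stable M3R, doxycycline-inducible RGS4 · Reagent – ECmax carbachol challenge · Times – compound preincubation 20 min at room temperature before agonist · Technique – Fluo4 fluorescence kinetic imaging of calcium · Measure – B score of integrated Fluo4 ratio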
MrgX1 allo act = positive allosteric modulators of MrgX1, primary screen, HEK293 cells, Fluo-4 calcium flux; AID 588675, 2011; 0.63% of 310,000 active; B-score at 10 µM; FDSS; stronger effect = higher value;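 active = plate-corrected calcium response at least 3 library SD above typical, normal starting fluorescence, not activating the receptor alone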;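 also: compound read alongside a low EC10 to EC30 dose of BAM8-22 agonist; peak minus trough fluorescence over baseline measured at the second addition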
Target sequence (Q96LB2 whole entry, looked up): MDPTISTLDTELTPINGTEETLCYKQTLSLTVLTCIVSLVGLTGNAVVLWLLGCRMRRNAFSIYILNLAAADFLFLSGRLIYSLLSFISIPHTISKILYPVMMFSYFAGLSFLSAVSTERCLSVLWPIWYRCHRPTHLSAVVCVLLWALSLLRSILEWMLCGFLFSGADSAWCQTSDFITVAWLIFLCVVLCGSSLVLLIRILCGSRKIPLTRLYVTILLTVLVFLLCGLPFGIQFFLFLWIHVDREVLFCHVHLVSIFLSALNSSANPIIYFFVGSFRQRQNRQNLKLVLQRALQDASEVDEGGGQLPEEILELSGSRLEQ
MrgX1 agonist = agonists of human MrgX1 receptor, primary screen, HEK293 cells, Fluo-4 calcium flux; Mas-related G-protein coupled receptor member X1 (Homo sapiens), Q96LB2; Fluo-4 calcium fluorescence, agonist mode; stronger effect = higher value; B-score at 10 µM; 0.44% of 310,000 active; AID 588627, 2011;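 active = calcium response B-score plate-corrected fluorescence ratio at least 3 library SD, with starting fluorescence B-score inside 5 SD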
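times = overnight plating, then 30 min 37 °C plus 30 min room-temperature dye loading | assay system = stable human MrgX1 HEK293 cell line | input = fifteen thousand cells per well | signal = kinetic calcium dye fluorescence, Fluo-4 NW | dosing = compound delivered in addition one of three | read-out = B-scored fluorescence response ratio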
MrgX1 antagonist = antagonists of human MrgX1 receptor, primary screen, HEK293 cells, Fluo-4 calcium flux. Mas-related G-protein coupled receptor member X1 (Homo sapiens), Q96LB2. BAM8-22 antagonism; stronger effect = lower value. B-score at 10 µM. 1.3% of 310,000 active;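 active = calcium-response B-score plate-corrected more than 3 library SD below zero, starting fluorescence within 5 deviations, no agonist response on first addition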;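 also: peak minus trough fluorescence over baseline after final BAM8-22 challenge near maximal dose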
RGS4 inh = RGS4 inhibitors, primary screen, cell-based, HEK293 M3R inducible RGS4, calcium flux | Regulator of G-protein signaling 4 (Homo sapiens), P49798 | Fluo-4 calcium flux; stronger effect = higher value; triggered by carbachol at its EC20 | B-score at 10 µM | 0.45% of 310,000 active | AID 463165, 2010;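 active = B-score, a plate-corrected calcium signal, over three deviations above library mean, with baseline fluorescence within five deviations of library mean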;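 also: RGS4 expression induced by doxycycline in cells with stable M3 receptor; B-score is computed from the integrated fluorescence ratio over baseline after carbachol; higher B-score means a larger calcium signal and so more RGS4 inhibition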
Target sequence (P49798 whole entry, looked up): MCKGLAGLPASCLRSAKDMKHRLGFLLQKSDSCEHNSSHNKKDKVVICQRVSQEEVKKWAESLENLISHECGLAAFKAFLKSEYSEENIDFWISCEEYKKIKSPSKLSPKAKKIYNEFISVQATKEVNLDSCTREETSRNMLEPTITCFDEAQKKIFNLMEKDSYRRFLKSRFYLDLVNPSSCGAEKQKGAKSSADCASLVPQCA
A number is an active result; n = inactive; x = no result given. A selection: hits, their analogues and other compounds. The true share with any hit is near 3.5%.

SMILES	RGS4 act	MrgX1 allo act	MrgX1 agonist	MrgX1 antagonist	RGS4 inh
CCN(CC#CCC(O)(c1ccccc1)C1CCCC1)C(C)C (stereo unspecified)	-7.4	n	n	n	n
CCCC(=O)Nc1ccccc1-c1nnc(SCC)[nH]c1=O	n	n	n	n	n
O=S(=O)(c1ccc(Br)cc1)N1CCCN(Cc2cccc(F)c2)CC1	-8.3	n	n	n	n
COc1ccc(S(=O)(=O)N2CCC3(CC2)OCCN3S(=O)(=O)c2cccs2)cc1OC	n	n	n	n	n
NS(=O)(=O)c1ccc(Nc2c([N+](=O)[O-])cncc2[N+](=O)[O-])cc1	n	n	34.9	n	n
Cc1ncc(CO)c(CNc2ccc(Oc3ccccc3)cc2)c1O	n	n	n	n	n
CCC(C)(C)c1ccc(OCCCC[n+]2cccc(C)c2)c(C(C)(C)CC)c1	-8.05	x	x	x	n
CC(=O)Nc1ccc(NC(=O)c2ccccc2C)cc1	n	n	n	n	n
OCC[C@H]1C[C@@H](O)[C@H](O)[C@]2(OCc3ccccc32)O1	x	n	n	n	x
O=C(Nc1ccc(Cl)c(Cl)c1)Nc1ccc(Br)cc1F	n	n	n	-5.2	n
O=C(Nc1ccc(-c2nc3ccccc3s2)c(OC(=O)c2ccccc2)c1)c1ccccc1	n	n	n	-4.82	n
CSc1nnc(NC(=O)c2cc(=O)c3cc(C)cc(C)c3o2)s1	n	10.5	n	n	n
COc1ccc(OC)c(CCNC(=O)c2ccc3c(c2)N(Cc2ccc(F)cc2)CCS3)c1	n	n	n	n	n
O=[N+]([O-])c1cc(Br)c2nsnc2c1N1CCOCC1	n	n	59	n	n
N#CC(C#N)=C(Nc1ccc(F)cc1)SCc1cccc(Br)c1	n	n	n	n	n
CC[C@@H](C)[C@H](NC(=O)OC(C)(C)C)c1nnc(S(=O)(=O)Cc2cc(C)ccc2C)o1	n	7.1	n	n	n
CCOc1cc(CNCCO)cc(Br)c1OCc1ccc(Cl)cc1Cl	-7.7	n	n	n	n
Cc1cccc(C(=O)NN2C(=O)C3C(c4ccccc4)C=CC(c4ccccc4)C3C2=O)c1 (stereo unspecified)	-7.1	n	n	n	n
CC(c1ccccc1)N(CCC(c1ccccc1)C1CCOC(C)(C)C1)C(=O)c1ccco1 (stereo unspecified)	n	n	n	n	n
O=C(CSc1n[nH]c(=O)n1-c1cccnc1)Nc1ccccc1	n	n	n	n	n
Cc1ccc(/C=C2\Oc3c(ccc(O)c3CN3CCN(C)CC3)C2=O)cc1	-9.6	n	n	n	n
Cc1ncc(CO)c2c1Oc1nc(-c3ccccc3)nc(SCC(=O)N(C)c3ccccc3)c1C2	-8.1	10	n	n	n
O=C(CN1C(=O)NC2(CCCCC2)C1=O)N1CCN(S(=O)(=O)/C=C/c2ccccc2)CC1	n	n	n	n	n
CCN(CC)S(=O)(=O)c1cc(NC(=O)COc2ccc(C#N)cc2OC)ccc1C	n	n	n	-6.8	n
CC#CCCc1nc2ccccc2c(=O)n1N	n	n	n	-5.99	n
SMILES	RGS4 act	MrgX1 allo act	MrgX1 agonist	MrgX1 antagonist	RGS4 inh
Cc1ccc(Nc2ccc(S(=O)(=O)N3CCOCC3)cc2[N+](=O)[O-])cc1C	n	n	n	-9.2	n
O=C(N/N=C/c1ccccc1)c1[nH]c2ccc(Br)cc2c1-c1ccccc1	n	n	n	n	n
CCOC(=O)C1=NN(C(=O)Cc2ccccc2)C(O)(c2ccc(Cl)cc2)C1 (stereo unspecified)	n	n	n	n	n
CCCn1c(SCC(=O)NCc2ccc(OC)cc2)n[nH]c1=O	n	n	n	n	n
CCN1CCc2c(sc(NC(=O)c3ccc(S(=O)(=O)N(CC)c4ccccc4)cc3)c2C(N)=O)C1	n	n	n	n	n
CC1CCN(CCCCOc2cccc(Br)c2)CC1	-7	n	n	n	n
CSc1ccccc1OCc1cc(C(=O)N2CCc3sccc3C2)no1	-7.85	n	n	n	n
COC(=O)Nc1nn(-c2ccc(OC)cc2)c(=O)c(C#N)c1C	n	n	n	n	n
O=C(C1CC(=O)N(c2ccc3c(c2)OCCO3)C1)N1CCN(c2cccc(C(F)(F)F)c2)CC1 (stereo unspecified)	n	n	n	n	n
N#C/C(=C\c1ccc[nH]1)Sc1nc2ccccc2s1	n	n	n	n	n
Cc1ccccc1CS(=O)(=O)c1nnc([C@H](CC(C)C)NC(=O)OC(C)(C)C)o1	n	n	33	n	n
O=C(COc1ccccc1)N=C1SC2CS(=O)(=O)CC2N1CCc1ccccc1 (stereo unspecified)	n	n	n	n	n
COc1ccccc1NC(=O)NCCN1CCN(c2cccc(Cl)c2)CC1	n	n	n	n	n
Cc1ccc(N2CN(Cc3cccnc3)CNC2=S)c(C)c1	n	n	n	n	n
C=CCN(CC(O)c1cccc([N+](=O)[O-])c1)C(C)CCc1ccccc1 (stereo unspecified)	n	15.9	n	n	n
N#C/C(=C\c1cccs1)Sc1nc2ccccc2s1	n	n	n	-5.3	n
COc1ccc(NC(=O)CCCn2nc(C)c3c(C)n(-c4ccccc4)nc3c2=O)cc1	n	n	n	n	n
CC1(C(=O)NNC(=S)NCc2ccco2)CC1(Cl)Cl (stereo unspecified)	n	n	n	-4.7	n
COCc1cc(C)nc(NC2CCCCC2)c1C#N	x	n	n	n	x
CCc1ccc(NC(=O)c2c(C(=O)Nc3ccccc3)sc3nc(C)cc(=O)n23)cc1	n	n	n	n	n
Cc1ccc(C(=O)NNC(=S)NC(=O)c2ccccc2)cc1	n	n	139	n	n
COc1ccc(Cn2c(=O)n(Cc3ccco3)c(=N)c3c4c(sc32)COC(C)(C)C4)cc1	x	n	n	n	x
O=C(COc1ccccc1)Nc1sc2c(c1C(=O)NCc1cccnc1)CCCC2	n	n	n	n	n
Cc1ccc(SCCC(=O)OC(C(=O)NC(N)=O)C(C)C)cc1 (stereo unspecified)	n	n	n	n	n
CCn1cc(Cl)c(C(=O)N2N=C(c3ccc4ccccc4c3)CC2c2ccccc2O)n1 (stereo unspecified)	n	n	n	n	n
O=C(CCN1CCC(c2ccc(Cl)s2)=N1)c1ccc(Cl)s1	n	n	n	-4.9	n
